The source of these data is publication PMC7744370 (European journal of medicinal chemistry, 2020).

Data set [1] in a line: Liver microsomal stability. The class given is in vitro ADME. Particulars: rat liver microsomes, up to 60 minutes, compared with PFL. Put shortly:
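Pooled male Sprague-Dawley rat liver microsomes were diluted to a 6.2% mixture in warm potassium-phosphate buffer. Test compound, diluted to 5 μM from a DMSO stock, was mixed with NADPH regenerating solution and prewarmed to 37 °C. Microsomes were then added and incubated 1 h at 37 °C with shaking. Aliquots at 0, 5, 15, 30 and 60 min were quenched in ice-cold acetonitrile, centrifuged at 4 °C and analysed by LC-MS/MS. Percent remaining was calculated from peak-area ratios versus T=0. Results are mean ± SEM, three experiments in triplicate.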
Background: Liver microsomes are vesicles of endoplasmic reticulum, rich in cytochrome P450 enzymes.

Data set [2] relates to MDA-MB-231 cells. The data set is described as follows: Induction of apoptosis in MDA-MB-231 cells. The conditions noted are these: 1 μM, 48 hours. Format: cell-based, human.
Data set [3] relates to MDA-MB-231 cells. The data set is described as follows: Cell cycle analysis in MDA-MB-231 cells. The class given is cell-based, human.
Another data set has as its system caspase-3. The data set can be described thus: Caspase-3 cleavage. Format: cell-based, human. Particulars: MDA-MB-231. In outline: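 MDA-MB-231 cells, grown in DMEM with 10% heat-inactivated FBS at 37 °C and 5% CO2, were exposed to test compound for 48 h and lysed on ice in RIPA buffer with protease/phosphatase inhibitors. Equal protein was run on SDS-PAGE and blotted to PVDF. Blots were probed for cleaved caspase-3 and total caspase-3 (1:1000), with β-tubulin (1:2000) as loading control. Detection used goat anti-rabbit HRP secondary and chemiluminescence; bands were quantified by densitometry.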

In the next data set the test system is FGFR1. The data set can be described thus: pFGFR1 immunoblot in MDA-MB-231 cells with and without bFGF. Format: cell-based, human. Particulars: 3 μM and 6 μM, in the presence of bFGF, 48 hours. In outline:
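Phospho-FGFR1 (1:1000) western blot used MDA-MB-231 lysates after 48 h exposure to test compound, with or without the natural ligand bFGF. Lysis was on ice in RIPA buffer with protease/phosphatase inhibitors, followed by SDS-PAGE of equal protein and transfer to PVDF. β-tubulin (1:2000) served as loading control. Detection used HRP anti-rabbit secondary and chemiluminescence, then band densitometry; n = 3.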
On the technique in general: In western blotting, separated proteins are transferred to a membrane and probed.

The target of another data set is dopamine transporter (Homo sapiens, UniProt Q01959). The data set can be described thus: NIMH PDSP binding assay at dopamine transporter.
Sequence of dopamine transporter (Q01959 whole entry): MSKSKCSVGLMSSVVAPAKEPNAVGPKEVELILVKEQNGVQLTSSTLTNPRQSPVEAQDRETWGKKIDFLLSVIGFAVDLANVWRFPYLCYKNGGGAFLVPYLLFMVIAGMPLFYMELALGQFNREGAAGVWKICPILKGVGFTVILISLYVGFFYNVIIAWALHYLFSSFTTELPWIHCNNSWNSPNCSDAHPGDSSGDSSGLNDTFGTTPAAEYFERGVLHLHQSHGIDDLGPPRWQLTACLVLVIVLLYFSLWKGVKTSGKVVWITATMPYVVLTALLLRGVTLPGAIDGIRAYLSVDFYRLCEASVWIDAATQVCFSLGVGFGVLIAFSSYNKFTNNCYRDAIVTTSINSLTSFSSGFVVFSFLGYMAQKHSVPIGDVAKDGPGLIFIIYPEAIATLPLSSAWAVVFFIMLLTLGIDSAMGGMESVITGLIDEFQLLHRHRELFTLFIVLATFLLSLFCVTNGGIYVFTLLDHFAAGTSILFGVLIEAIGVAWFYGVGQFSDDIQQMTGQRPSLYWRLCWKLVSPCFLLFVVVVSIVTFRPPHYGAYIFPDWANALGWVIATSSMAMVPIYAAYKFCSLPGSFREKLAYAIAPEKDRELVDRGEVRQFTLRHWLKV
The test system of data set [4] is dopamine receptors (subtypes D1-D5). The data set is described as follows: Primary binding assay at dopamine receptors. The conditions noted are these: 10 μM. In outline:
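Primary binding screen across a CNS GPCR panel, run through the NIMH screening programme at UNC Chapel Hill. Test compound at 10 μM; read-out is % inhibition as mean ± SEM of four independent experiments. Ki was not evaluated for receptors with under 50% activity.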

The next data set concerns serotonin receptors. The data set is described as follows: Primary binding assay at serotonin receptors. Particulars: 10 μM. In outline:
(§1)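 […] primary binding screen across a panel of brain-expressed CNS receptors, including GPCRs, with test compound at 10 μM. The read-out is % inhibition of binding at each receptor, reported as mean ± SEM of four independent experiments. Receptors are grouped by >50% and >90% inhibition.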

The nature of data set [5]: In vivo BBB permeability, plasma and brain distribution by LC-MS/MS. More on the design: species or system C57 mice. Put shortly: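 Male and female C57 mice, 8 weeks old and about 20 g, received a single i.p. 10 mg/kg dose of test compound in 2.5% ethanol, 2.5% DMSO, 5% Tween 80, 25% PEG 400 and 65% PBS. Blood was drawn under anaesthesia at 0, 0.5, 1, 6, 24 and 48 h. Brains were taken after cardiac perfusion and homogenised in PBS (1:3 w/v). Samples were acetonitrile-precipitated with internal standard and quantified by positive-ESI MRM LC-MS/MS against blank-matrix calibration curves. Results are mean ± SEM of 2–4 experiments.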

In data set [6] the test system is GPCRs expressed in the brain. The data set is described as follows: Primary binding assay at selected CNS receptors. The conditions noted are these: 10 μM. Put shortly:
as §1

The test system of data set [7] is MDA-MB-231 triple-negative breast cancer cells. The data set is described as follows: MTT cytotoxicity assay on MDA-MB-231 cells. Format: cell-based, human. Put shortly: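 MDA-MB-231 cells were kept in DMEM with 10% heat-inactivated FBS and antibiotic-antimycotic at 37 °C, 5% CO2, and tested for mycoplasma. Cells were seeded at 8000/well, grown 24 h, then screened at 20 μM. Dose series of 0–25 μM were given in 2% FBS DMEM with 0.1% final DMSO for 48 h. MTT (0.5 mg/mL) was added for 2 h at 37 °C, formazan dissolved in DMSO and read at 570 nm. IC50 was fitted from three independent experiments.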

As to `O=C(NCCCCC(c1ccc(F)cc1)c1ccc(F)cc1)Nc1ccc([N+](=O)[O-])c(C(F)(F)F)c1` [4q, 1-(5,5-bis(4-fluorophenyl)pentyl)-3-(4-nitro-3-(trifluoromethyl)phenyl)urea], the “metabolic stability in liver microsomes” value in [1] is recorded as “preferred metabolic stability over PFL”. Besides, in the data set on MDA-MB-231 cells [2], the induction of apoptosis result is on record as “significant induction of apoptosis”. Further, the “effect on cell cycle” value with MDA-MB-231 cells [3] is listed as “did not affect the cell cycle”. Further, the “caspase-3 cleavage and activation” value in the data set on caspase-3 is “capable of caspase-3 cleavage and activation”. Further, in the data set on FGFR1, the “phosphorylation of FGFR1” value was “completely abrogated phosphorylation of FGFR1”.
In the case of `O=C(Nc1ccc(Cl)c(C(F)(F)F)c1)N1CCC(CC(c2ccc(F)cc2)c2ccc(F)cc2)CC1` [19b, 4-(2,2-bis(4-fluorophenyl)ethyl)-N-(4-chloro-3-(trifluoromethyl)phenyl) piperidine-1 carboxamide], the “DAT inhibitory activity (in words)” value at dopamine transporter was “abolished DAT activity”.
The Tmax is the time at which the peak concentration occurs. Take `O=C(NCCCCC(c1ccc(F)cc1)c1ccc(F)cc1)Nc1ccc(Cl)cc1` [4a, 1-(5,5-bis(4-fluorophenyl)pentyl)-3-(4-chlorophenyl)urea]: the “interaction with dopamine receptors (subtypes D1-D5)” value in data set [4] is “no significant interaction”. Moreover, the “activity at serotonin receptors” value with serotonin receptors is recorded as “no activity at serotonin receptors, except for 5HT-2C”. Also, the Tmax in data set [5] (both, C57, mouse, in vivo, ip, 10 mg/kg) was 1 h. Further, the “ability to cross the BBB in vivo” value in data set [5] (mice, 10 mg/kg i.p.) was “retained activity to cross the BBB”. The peak concentration result in [5] (mice, 10 mg/kg single i.p., plasma and brain (Fig. 3)) is “approximately 1000 nM”.
As for `OC1(c2ccc(Cl)c(C(F)(F)F)c2)CCN(CCCC(c2ccc(F)cc2)c2ccc(F)cc2)CC1` [PFL, penfluridol], in data set [6], the “number of receptors (GPCRs) inhibited at the level above 50%” value is given as 28.
For `CC(=O)Nc1cc(NC(=O)NCCCCC(c2ccc(F)cc2)c2ccc(F)cc2)ccc1Cl` [4o, N-(5-(3-(5,5-bis(4-fluorophenyl)pentyl)ureido)-2-chlorophenyl)acetamide], the “decrease in affinity to DAT compared to 4l” value on dopamine transporter amounted to 100 fold.
For the molecule `O=C(NCCCCC(c1ccc(F)cc1)c1ccc(F)cc1)Nc1ccc(Cl)c(C(F)(F)F)c1` [4l, 1-(5,5-bis(4-fluorophenyl)pentyl)-3-(4-chloro-3-(trifluoromethyl)phenyl)urea], the “metabolic stability in liver microsomes” value in data set [1] is listed as “preferred metabolic stability over PFL”.
Consider `CN(CCCCC(c1ccc(F)cc1)c1ccc(F)cc1)C(=O)N(C)c1ccc(Cl)c(C(F)(F)F)c1` [compound 15, 1-(5,5-bis(4-fluorophenyl)pentyl)-3-(4-chloro-3-(trifluoromethyl)phenyl)-1,3-dimethylurea], for which the “DAT inhibitory activity (in words)” value on dopamine transporter is “inactive as a DAT inhibitor”.
Regarding `O=C(NCCCCC(c1ccc([N+](=O)[O-])cc1)c1ccc([N+](=O)[O-])cc1)Nc1ccc(Cl)c(C(F)(F)F)c1` [8g, 1-(5,5-bis(4-nitrophenyl)pentyl)-3-(4-chloro-3-(trifluoromethyl)phenyl)urea], in data set [7], the “optimization of cytotoxicity relative to hit molecule 4a” value is recorded as 6 fold.
